Assay results taken from ChEMBL document CHEMBL2150951, “Studies on the antimicrobial properties of N-acylated ciprofloxacins” (2012).
Values after ≈ are worked out from the molar mass of the structure shown. Active and inactive are the calls of the source. No cut-off for these calls is given here.

Tests used:
Bartonella henselae = assay: Antibacterial activity against Bartonella henselae infected in african green monkey Vero cells by immunofluorescence staining; type: functional
Staphylococcus aureus [1] = assay: Antibacterial activity against methicillin-resistant Staphylococcus aureus isolate CBD 635 at 50 ug per disc by Kirby-Bauer disc diffusion assay; type: functional; conditions: read-out: DIZ
In short: (§1)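 Kirby-Bauer disk diffusion with 50 µg compound per 6 mm paper disk. Organisms were grown and plated by an earlier method. The zone-of-inhibition diameter was recorded to the nearest mm and averaged over three independent experiments. No zone was reported as 6 mm, the disk diameter.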

Staphylococcus aureus [2] = assay: Antibacterial activity against methicillin-resistant Staphylococcus aureus isolate CBD 635; type: functional
In short: (§2)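 MIC against S. aureus strains was run by an earlier published procedure, tested in triplicate. Values were averaged and expressed as µg/ml of compound.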

Staphylococcus aureus [3] = assay: Antibacterial activity against methicillin-susceptible Staphylococcus aureus SH1000; type: functional
In short: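 MIC in µg/ml, tested in triplicate and averaged, with ciprofloxacin as positive control.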

Staphylococcus aureus [4] = assay: Antibacterial activity against methicillin-resistant Staphylococcus aureus ATCC 43300; type: functional; in short: as §2
Bacillus anthracis = assay: Antibacterial activity against Bacillus anthracis sterne at 50 ug per disc by Kirby-Bauer disc diffusion assay; type: functional; conditions: read-out: DIZ; in short: as §1
Enterococcus faecalis = assay: Antibacterial activity against Enterococcus faecalis DS16 at 50 ug per disc by Kirby-Bauer disc diffusion assay; type: functional; conditions: read-out: DIZ
In short: (§3)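 Disks carried 50 µg of compound. Zone diameter was measured to the nearest mm and averaged over three independent experiments. A value of 6 mm, the disk diameter, was recorded where no inhibition was seen.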

[5] = Antibacterial activity against Bartonella henselae ATCC 49882 at 20 ug per disc after 7 days by Kirby-Bauer disc diffusion assay; type: functional, Bartonella henselae str. Houston-1; conditions: ATCC 49882, 168 h, read-out: DIZ
In short: (§4)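 Each paper disk was loaded with 20 µl of a 1 mg/ml solution, dried for 20 min and stored desiccated at 4 °C. Growth from 4-day plates was suspended in heart infusion broth to McFarland 2.0 and swabbed onto chocolate agar (heart infusion agar base with 5% bovine hemoglobin). Plates were incubated 1 week at 37 °C in 5% CO2. Zone diameter was read to the nearest mm, in triplicate and averaged.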

Bartonella quintana = assay: Antibacterial activity against Bartonella quintana ATCC VR358 at 20 ug per disc after 7 days by Kirby-Bauer disc diffusion assay; type: functional; conditions: ATCC VR358, 168 h, read-out: DIZ; in short: as §4
Bartonella elizabethae = assay: Antibacterial activity against Bartonella elizabethae F9251 at 20 ug per disc after 7 days by Kirby-Bauer disc diffusion assay; type: functional; conditions: F9251, 168 h, read-out: DIZ; in short: as §4
Bartonella vinsonii = assay: Antibacterial activity against Bartonella vinsonii ATCC VR152 at 20 ug per disc after 7 days by Kirby-Bauer disc diffusion assay; type: functional; conditions: ATCC VR152, 168 h, read-out: DIZ; in short: as §4
Escherichia coli [6] = assay: Antibacterial activity against Escherichia coli DH5alpha at 50 ug per disc by Kirby-Bauer disc diffusion assay; type: functional; conditions: DH5[alpha], read-out: DIZ; in short: as §3
[7] = Antibacterial activity against Bartonella henselae ATCC 49882 after 7 days by agar dilution method; type: functional, Bartonella henselae str. Houston-1; conditions: ATCC 49882, 168 h
In short: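 Agar dilution on chocolate agar containing compound at 10.0, 1.0 and 0.1 µg/ml, with 2-fold steps at and below 1.0 µg/ml for compounds active there. Controls were DMSO-only and drug-free plates. 25 µl of a McFarland 2.0 suspension in heart infusion broth was spotted and incubated 7 days at 37 °C in 5% CO2. Growth was scored +/− on duplicate plates; triplicate results were averaged.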

Escherichia coli [8] = assay: Inhibition of Escherichia coli DNA gyrase-mediated formation of supercoiled form of pUC19 at 1 to 100 ug/mL by gel electrophoresis
In short: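 Relaxed circular pUC19 was incubated with purified E. coli DNA gyrase and compound for 1 h at 37 °C. Relaxed and supercoiled DNA were resolved and quantified by gel electrophoresis.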

| Structure (SMILES) | MIC (Bartonella henselae) | zone of inhibition at 50 µg/disc (Staphylococcus aureus [1]) | MIC (Staphylococcus aureus [2]) | MIC (Staphylococcus aureus [3]) | MIC (Staphylococcus aureus [4]) | zone of inhibition at 50 µg/disc (Bacillus anthracis) | zone of inhibition at 50 µg/disc (Enterococcus faecalis) | zone of inhibition at 20 µg/disc [5] | zone of inhibition at 20 µg/disc (Bartonella quintana) | zone of inhibition at 20 µg/disc (Bartonella elizabethae) | zone of inhibition at 20 µg/disc (Bartonella vinsonii) | zone of inhibition at 50 µg/disc (Escherichia coli [6]) | MIC [7] | gyrase inhibition (active/inactive) (Escherichia coli [8]) |
| --- | --- | --- | --- | --- | --- | --- | --- | --- | --- | --- | --- | --- | --- | --- |
| C[C@H]1COc2c(N3CCN(C)CC3)c(F)cc3c(=O)c(C(=O)O)cn1c23.C[C@H]1COc2c(N3CCN(C)CC3)c(F)cc3c(=O)c(C(=O)O)cn1c23.O [LEVOFLOXACIN] | 0.84 µg/mL |  |  |  |  |  |  |  |  |  |  |  |  |  |
| CCCCC(CC)C(=O)N1CCN(c2cc3c(cc2F)c(=O)c(C(=O)O)cn3C2CC2)CC1 (stereo not given) |  | 26 mm | > 100 µg/mL | 10 µg/mL (≈ 21.9 µM) | > 100 µg/mL | 65 mm | 28 mm | 12 mm | 6 mm | 12 mm | 15 mm | 6 mm |  |  |
| CC(CC(=O)N1CCN(c2cc3c(cc2F)c(=O)c(C(=O)O)cn3C2CC2)CC1)CC(C)(C)C (stereo not given) |  | 35 mm | > 100 µg/mL | 25 µg/mL (≈ 53 µM) | > 100 µg/mL | 80 mm | 25 mm | 15 mm | 7 mm | 8 mm | 10 mm | 6 mm | 1 µg/mL (≈ 2.12 µM) | Active |
| CCCCC(=O)N1CCN(c2cc3c(cc2F)c(=O)c(C(=O)O)cn3C2CC2)CC1 |  | 30 mm | > 100 µg/mL | 7.5 µg/mL (≈ 18.1 µM) | 1 µg/mL (≈ 2.41 µM) | 80 mm | 39 mm | 38 mm | 35 mm | 35 mm | 57 mm | 47 mm | 5 µg/mL (≈ 12 µM) |  |
| CC1COc2c(N3CCN(C)CC3)c(F)cc3c(=O)c(C(=O)O)cn1c23 (stereo not given) [OFLOXACIN] | 5.6 µg/mL (≈ 15.5 µM) |  |  |  |  |  |  |  |  |  |  |  |  |  |
| O=C(O)c1cn(C2CC2)c2cc(N3CCN(C(=O)c4ccccc4)CC3)c(F)cc2c1=O |  | 6 mm | > 100 µg/mL | 25 µg/mL (≈ 57.4 µM) | > 100 µg/mL | 49 mm | 6 mm | 21 mm | 7 mm | 13 mm | 12 mm | 6 mm | 0.2 µg/mL (≈ 0.459 µM) |  |
| CCCCCC(=O)N1CCN(c2cc3c(cc2F)c(=O)c(C(=O)O)cn3C2CC2)CC1 |  | 36 mm | > 100 µg/mL | 20 µg/mL (≈ 46.6 µM) | 25 µg/mL (≈ 58.2 µM) | 77 mm | 38 mm | 31 mm | 30 mm | 30 mm | 21 mm | 30 mm | 5 µg/mL (≈ 11.6 µM) | Active |
| CCCCCCCC(=O)N1CCN(c2cc3c(cc2F)c(=O)c(C(=O)O)cn3C2CC2)CC1 |  | 6 mm | > 100 µg/mL | 25 µg/mL (≈ 54.6 µM) | 25 µg/mL (≈ 54.6 µM) | 65 mm | 29 mm | 16 mm | 14 mm | 14 mm | 15 mm | 6 mm | 10 µg/mL (≈ 21.9 µM) |  |
